From ChEMBL document CHEMBL2321795, “Solubility-driven optimization of (pyridin-3-yl) benzoxazinyl-oxazolidinones leading to a promising antibacterial agent” (J Med Chem, 2013)
≈ marks a conversion by molar mass, not a printed value.

Columns and labels:
[1] = system: Enterococcus faecium; assay: Antibacterial activity against linezolid-resistant Enterococcus faecium after 16 hrs by NCCLS agar dilution method; format: functional
Procedure, shortened: (§1)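 Agar dilution MIC. Stocks were 320 μg/mL in 50% aqueous DMSO, 2-fold serially diluted in sterile water, then diluted 10-fold into Mueller–Hinton agar to give 16–0.03125 μg/mL final. Organisms were grown in MH broth at 35 °C for 8 h and adjusted to 0.5 McFarland. They were spotted onto drug-containing plates with a multipoint inoculator and incubated at 35 °C for 16 h. Linezolid was the positive control.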

[2] = system: Staphylococcus epidermidis; assay: Antibacterial activity against linezolid-resistant Staphylococcus epidermidis after 16 hrs by NCCLS agar dilution method; format: functional; procedure, shortened: as §1
[3] = system: Staphylococcus aureus; assay: Antibacterial activity against linezolid-resistant Staphylococcus aureus after 16 hrs by NCCLS agar dilution method; format: functional; procedure, shortened: as §1
[4] = system: Staphylococcus aureus; assay: Antibacterial activity against Staphylococcus aureus ATCC 29213 after 16 hrs by NCCLS agar dilution method; format: functional; conditions: ATCC 29213, 16 h; procedure, shortened: as §1
[5] = system: Staphylococcus epidermidis; assay: Antibacterial activity against methicillin-resistant Staphylococcus epidermidis after 16 hrs by NCCLS agar dilution method; format: functional; procedure, shortened: as §1
[6] = system: Staphylococcus epidermidis; assay: Antibacterial activity against methicillin-sensitive Staphylococcus epidermidis after 16 hrs by NCCLS agar dilution method; format: functional; procedure, shortened: as §1
[7] = system: Staphylococcus aureus; assay: Antibacterial activity against methicillin-resistant Staphylococcus aureus after 16 hrs by NCCLS agar dilution method; format: functional; procedure, shortened: as §1
[8] = system: Staphylococcus aureus; assay: Antibacterial activity against methicillin-sensitive Staphylococcus aureus after 16 hrs by NCCLS agar dilution method; format: functional; procedure, shortened: as §1
[9] = system: Staphylococcus aureus; assay: Antibacterial activity against methicillin-sensitive Staphylococcus aureus ATCC 19636 infected in iv dosed systemic infection mouse model administered 1 hr post infection measured after 48 hrs; format: functional; conditions: ATCC 19636, iv
Procedure, shortened: (§2)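 Female ICR mice weighing 20–22 g, six per group, received 0.5 mL of 10⁷–10⁸ CFU/mL S. aureus intraperitoneally as a lethal systemic challenge. Dosing was oral or intravenous 1 h post-infection at 2.5, 5, 10 and 20 mg/kg, with linezolid as comparator.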

[10] = system: Staphylococcus aureus; assay: Antibacterial activity against methicillin-sensitive Staphylococcus aureus ATCC 19636 infected in po dosed systemic infection mouse model administered 1 hr post infection measured after 48 hrs; format: functional; conditions: ATCC 19636, po; procedure, shortened: as §2
[11] = Cmax in Sprague-Dawley rat at 10 mg/kg, po by LC-MS analysis; format: ADME, organism-based; parameters: dose 10 mg/kg, route oral; conditions: in vivo
Procedure, shortened: (§3)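 Rats were dosed orally or by intravenous injection. For prodrugs, all parameters were based on the active parent antibacterial detected in plasma, and each prodrug dose was also given as an equivalent parent dose. Parameters were Cmax, Tmax, elimination T1/2, AUC from the concentration–time curve, clearance and oral bioavailability F.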

[12] = system: Enterococcus faecalis; assay: Antibacterial activity against linezolid-resistant Enterococcus faecalis after 16 hrs by NCCLS agar dilution method; format: functional; procedure, shortened: as §1
[13] = system: Enterococcus faecalis; assay: Antibacterial activity against Enterococcus faecalis after 16 hrs by NCCLS agar dilution method; format: functional
Procedure, shortened: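 Agar dilution MIC per NCCLS, 6 E. faecalis strains. Stock was 320 μg/mL in 50% water/DMSO, serially 2-fold diluted in sterile water, then 10-fold into Mueller–Hinton agar to give 16–0.03125 μg/mL final. Inocula came from MH broth cultures grown 8 h at 35 °C, adjusted to 0.5 McFarland and spotted by multipoint inoculator. Plates were read after 16 h at 35 °C.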

[14] = system: Streptococcus pneumoniae; assay: Antibacterial activity against penicillin-resistant Streptococcus pneumoniae after 16 hrs by NCCLS agar dilution method; format: functional; procedure, shortened: as §1
[15] = system: Rattus norvegicus; assay: (§4) Oral bioavailability in Sprague-Dawley rat at 10 mg/kg; format: ADME, organism-based; conditions: in vivo; procedure, shortened: as §3
[16] = system: Rattus norvegicus; assay: AUC in Sprague-Dawley rat at 5.6 mg/kg, iv by LC-MS analysis; format: ADME, organism-based, Plasma; parameters: dose 5.6 mg/kg, route intravenous; conditions: in vivo; procedure, shortened: as §3
[17] = system: Rattus norvegicus; assay: (§5) AUC in Sprague-Dawley rat at 10 mg/kg, po by LC-MS analysis; format: ADME, organism-based, Plasma; parameters: dose 10 mg/kg, route oral; conditions: in vivo; procedure, shortened: as §3
[18] = Elimination half life in Sprague-Dawley rat at 10 mg/kg, po by LC-MS analysis; format: ADME, organism-based; parameters: dose 10 mg/kg, route oral; conditions: in vivo, read-out: beta t1/2 (converted); procedure, shortened: as §3
[19] = Elimination half life in Sprague-Dawley rat at 5.6 mg/kg, iv by LC-MS analysis; format: ADME, organism-based; parameters: dose 5.6 mg/kg, route intravenous; conditions: in vivo, read-out: beta t1/2 (converted); procedure, shortened: as §3
[20] = Tmax in Sprague-Dawley rat at 10 mg/kg, po by LC-MS analysis; format: ADME, organism-based; parameters: dose 10 mg/kg, route oral; conditions: in vivo; procedure, shortened: as §3
[21] = biological target: Voltage-gated inwardly rectifying potassium channel KCNH2 (Homo sapiens, UniProt Q12809)
[22] = Elimination half life in Sprague-Dawley rat at 10 mg/kg, iv by LC-MS analysis; format: ADME, organism-based; parameters: dose 10 mg/kg, route intravenous; conditions: in vivo, read-out: beta t1/2 (converted); procedure, shortened: as §3
[23] = Aqueous solubility of the compound; conditions: aqueous (not further specified)
[24] = Mean resident time in Staphylococcus aureus systemic infection mouse model at 2.5 to 20 mg/kg, iv; format: ADME, organism-based; parameters: dose 2.5-20 mg/kg, route intravenous; conditions: in vivo
[25] = system: Staphylococcus aureus; assay: Antibacterial activity against methicillin-resistant Staphylococcus aureus ATCC 33591 infected in po dosed systemic infection mouse model administered 1 hr post infection measured after 24 hrs; format: functional; conditions: ATCC 33591, po
Procedure, shortened: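 Female ICR mice, 23–25 g, made neutropenic with cyclophosphamide ip, 150 mg/kg 4 days and 100 mg/kg 2 days before infection. Infected ip with about 0.5 mL of 10⁶ CFU/mL MRSA. Oral dosing 1 h post-infection at 5, 10, 20 and 40 mg/kg, with linezolid as control. ED₅₀ (dose treating 50% of infections) by Reed–Muench and Hill equation, 24 h after treatment.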

[26] = as §4; format: ADME, organism-based; conditions: Sprague-Dawley, in vivo; procedure, shortened: as §3
[27] = Clearance in Sprague-Dawley rat at 10 mg/kg, iv by LC-MS analysis; format: ADME, organism-based; parameters: dose 10 mg/kg, route intravenous; conditions: in vivo; procedure, shortened: as §3
[28] = AUC in Sprague-Dawley rat at 10 mg/kg, iv by LC-MS analysis; format: ADME, organism-based; parameters: dose 10 mg/kg, route intravenous; conditions: plasma
Procedure, shortened: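 Rats dosed orally or by intravenous injection. AUC is the area under the plasma concentration–time curve. For the prodrug entries, all PK values were based on the amount of the active parent antibacterial detected, not the administered prodrug.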

[29] = as §5; format: ADME, organism-based, Plasma; parameters: dose 10 mg/kg, route oral; conditions: Sprague-Dawley, plasma; procedure, shortened: as §3

Sequence of Voltage-gated inwardly rectifying potassium channel KCNH2 (Q12809 whole entry): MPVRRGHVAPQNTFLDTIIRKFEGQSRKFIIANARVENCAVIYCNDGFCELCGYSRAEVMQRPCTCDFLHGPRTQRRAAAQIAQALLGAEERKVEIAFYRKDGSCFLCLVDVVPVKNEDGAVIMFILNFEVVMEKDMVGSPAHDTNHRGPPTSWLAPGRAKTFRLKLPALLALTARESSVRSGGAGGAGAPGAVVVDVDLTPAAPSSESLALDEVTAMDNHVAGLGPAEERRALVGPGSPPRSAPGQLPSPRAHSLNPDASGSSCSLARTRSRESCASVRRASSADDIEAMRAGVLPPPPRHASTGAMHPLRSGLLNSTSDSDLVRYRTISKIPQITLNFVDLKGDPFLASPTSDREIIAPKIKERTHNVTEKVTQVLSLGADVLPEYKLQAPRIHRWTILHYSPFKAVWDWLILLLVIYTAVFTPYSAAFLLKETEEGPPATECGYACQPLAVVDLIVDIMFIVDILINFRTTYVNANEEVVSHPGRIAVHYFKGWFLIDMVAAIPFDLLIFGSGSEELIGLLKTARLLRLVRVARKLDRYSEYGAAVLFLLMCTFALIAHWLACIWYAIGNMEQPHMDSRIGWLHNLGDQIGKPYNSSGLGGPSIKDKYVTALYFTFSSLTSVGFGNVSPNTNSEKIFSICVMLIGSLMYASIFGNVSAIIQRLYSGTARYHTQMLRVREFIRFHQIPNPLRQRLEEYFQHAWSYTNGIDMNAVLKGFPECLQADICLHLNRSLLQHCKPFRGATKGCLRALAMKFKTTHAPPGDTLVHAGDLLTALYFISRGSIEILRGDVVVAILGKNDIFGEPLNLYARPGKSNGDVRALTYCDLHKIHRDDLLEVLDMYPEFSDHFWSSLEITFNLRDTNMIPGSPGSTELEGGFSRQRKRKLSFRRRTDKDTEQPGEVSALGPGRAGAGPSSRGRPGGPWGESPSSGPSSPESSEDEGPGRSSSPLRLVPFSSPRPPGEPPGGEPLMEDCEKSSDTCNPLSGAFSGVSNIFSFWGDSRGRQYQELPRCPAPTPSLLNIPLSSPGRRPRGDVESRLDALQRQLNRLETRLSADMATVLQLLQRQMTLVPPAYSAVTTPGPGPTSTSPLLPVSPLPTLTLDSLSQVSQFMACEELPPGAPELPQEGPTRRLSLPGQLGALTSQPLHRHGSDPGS

SMILES | MIC [1] [µg/mL] | MIC [2] [µg/mL] | MIC [3] [µg/mL] | MIC [4] [µg/mL] | MIC [5] [µg/mL] | MIC [6] [µg/mL] | MIC [7] [µg/mL] | MIC [8] [µg/mL] | ED50 [9] [mg/kg] | ED50 [10] [mg/kg] | Cmax [11] [ng/mL] | half-life [18] [h] | Tmax [20] [h] | also measured
CC(=O)NC[C@H]1CN(c2ccc(N3CCOCC3)c(F)c2)C(=O)O1 [LINEZOLID] | 16 (≈ 47.4 µM) | 8 (≈ 23.7 µM) | > 8 | 1 (≈ 2.96 µM) | 2 (≈ 5.93 µM) | 1 (≈ 2.96 µM) | 1 (≈ 2.96 µM) | 1 (≈ 2.96 µM) | 7.07 | 8.28 | – | – | – | –
O=C1OC(CO)CN1c1ccc(-c2ccc3c(c2)OC[C@H]2[C@H](CO)OC(=O)N32)cn1 (some centres not stated) | 4 (≈ 9.68 µM) | 4 (≈ 9.68 µM) | 8 (≈ 19.4 µM) | 0.5 (≈ 1.21 µM) | 0.5 (≈ 1.21 µM) | 0.25 (≈ 0.605 µM) | 0.5 (≈ 1.21 µM) | 0.5 (≈ 1.21 µM) | – | – | 332 | 2.25 | 0.38 | MIC [12]: 4 µg/mL (≈ 9.68 µM); MIC [13]: 0.5 µg/mL (≈ 1.21 µM); MIC [14]: 0.5 µg/mL (≈ 1.21 µM); F [15]: 27.5%; AUC [16]: 2800 ng·h/mL; AUC [17]: 1491 ng·h/mL; half-life [19]: 1.08 h; IC50 [21]: > 40 µM
CN1C[C@@H](c2ccc(-c3ccc4c(c3)OC[C@H]3[C@H](COP(=O)([O-])[O-])OC(=O)N43)cn2)OC1=O.[Na+].[Na+] | – | – | – | – | – | – | – | – | 14.2 | 6.65 | 524 | 4.61 | 0.44 | half-life [22]: 4.88 h; solubility [23]: 227 mg/mL; MRT [24]: 1.25 h; ED50 [25]: 5 mg/kg; bioavailability [26]: 52.5%; clearance [27]: 40.3 mL/min/kg; AUC [28]: 3160 ng·h/mL; AUC [29]: 1660 ng·h/mL
